Test results taken from ChEMBL document CHEMBL1153841, “The antifungal polyketide ambruticin targets the HOG pathway” (2007).
In brackets after ≈: the same amount, converted by molar mass. Activity calls are given as the source filed them. No cut-off for these calls is given here.

Legend:
Saccharomyces cerevisiae [1] = experiment: Elevation of Hog1 phosphorylation Saccharomyces cerevisiae ATCC 201388 carrying deltahog1 gene at 25 ppm after 4 hrs in SD/-Ura medium by Western blot analysis; type: functional, organism-based
Method in brief: (§1)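 Overnight cultures in SD/−Ura resuspended in fresh SD/−Ura and grown 4 h, then exposed 10 min to compound (25 ppm), 0.5 M NaCl, or left untreated. Soluble protein from cell extracts Western blotted with anti-p38 antibody against doubly phosphorylated T180/Y182 (phospho-Hog1) and anti-C-terminal Hog1 antibody (total Hog1). Detection by HRP-conjugated secondary antibody with ECL Plus.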

Saccharomyces cerevisiae [2] = experiment: Elevation of Hog1 phosphorylation Saccharomyces cerevisiae ATCC 201388 carrying pYES2 at 25 ppm after 4 hrs in SD/-Ura medium by Western blot analysis; type: functional, organism-based; method in brief: as §1
Saccharomyces cerevisiae [3] = experiment: Elevation of Hog1 phosphorylation Saccharomyces cerevisiae ATCC 201388 carrying pYES2-HIK1 at 25 ppm after 4 hrs in SD/-Ura medium by Western blot analysis; type: functional, organism-based; method in brief: as §1
Saccharomyces cerevisiae [4] = experiment: Antifungal activity against Saccharomyces cerevisiae ATCC 201388 carrying pYES2-HIK1 in SG/-Ura medium after 48 hrs by CLSI susceptibility test; type: functional; details: ATCC 201388, 48 h
Method in brief: (§2)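 CLSI M27 broth MIC, modified so that SG/−Ura served as both inoculum-preparation and test medium in place of RPMI. Uracil is omitted to select for plasmid maintenance. Read after 48 h of incubation. MIC-0 is the concentration causing 90% reduction in growth relative to the untreated control.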

Saccharomyces cerevisiae [5] = experiment: Antifungal activity against Saccharomyces cerevisiae ATCC 201388 carrying pYES2-hik1-D1153E in SG/-Ura medium after 48 hrs by CLSI susceptibility test; type: functional; details: ATCC 201388, 48 h; method in brief: as §2
Saccharomyces cerevisiae [6] = experiment: Antifungal activity against Saccharomyces cerevisiae ATCC 201388 carrying pYES2 in SG/-Ura medium after 48 hrs by CLSI susceptibility test; type: functional; details: ATCC 201388, 48 h; method in brief: as §2
Saccharomyces cerevisiae [7] = experiment: Antifungal activity against Saccharomyces cerevisiae ATCC 201388 carrying pYES2 in SD/-Ura medium after 48 hrs by CLSI susceptibility test; type: functional; details: ATCC 201388, 48 h
Method in brief: (§3)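 Broth MIC following CLSI M27, except that inoculum prep and test medium used SD/−Ura in place of RPMI. Read at 48 h. MIC-0 is the concentration giving 90% growth reduction versus the untreated control.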

Saccharomyces cerevisiae [8] = experiment: Antifungal activity against Saccharomyces cerevisiae ATCC 201388 carrying pYES2-hik1-H736V in SG/-Ura medium after 48 hrs by CLSI susceptibility test; type: functional; details: ATCC 201388, 48 h; method in brief: as §2
Saccharomyces cerevisiae [9] = experiment: Antifungal activity against Saccharomyces cerevisiae ATCC 201388 carrying pYES2-hik1-H736V in SD/-Ura medium after 48 hrs by CLSI susceptibility test; type: functional; details: ATCC 201388, 48 h; method in brief: as §3
Saccharomyces cerevisiae [10] = experiment: Antifungal activity against Saccharomyces cerevisiae ATCC 201388 carrying pYES2-HIK1 in SD/-Ura medium after 48 hrs by CLSI susceptibility test; type: functional; details: ATCC 201388, 48 h; method in brief: as §3
Saccharomyces cerevisiae [11] = experiment: Antifungal activity against Saccharomyces cerevisiae ATCC 201388 carrying pYES2-hik1-D1153E in SD/-Ura medium after 48 hrs by CLSI susceptibility test; type: functional; details: ATCC 201388, 48 h; method in brief: as §3

| SMILES | Activity (Saccharomyces cerevisiae [1]) | Activity (Saccharomyces cerevisiae [2]) | Activity (Saccharomyces cerevisiae [3]) | MIC90 (Saccharomyces cerevisiae [4]) | MIC90 (Saccharomyces cerevisiae [5]) | MIC90 (Saccharomyces cerevisiae [6]) | MIC90 (Saccharomyces cerevisiae [7]) | MIC90 (Saccharomyces cerevisiae [8]) | MIC90 (Saccharomyces cerevisiae [9]) | MIC90 (Saccharomyces cerevisiae [10]) | MIC90 (Saccharomyces cerevisiae [11]) |
| --- | --- | --- | --- | --- | --- | --- | --- | --- | --- | --- | --- |
| CC[C@H]1O[C@@H](/C(C)=C/[C@H](C)/C=C/[C@H]2[C@@H](C)[C@@H]2/C=C/[C@@H]2O[C@H](CC(=O)O)C[C@H](O)[C@H]2O)CC=C1C | inactive | inactive | Active |  |  |  |  |  |  |  |  |
| CC[C@H]1O[C@@H](/C(C)=C/[C@H](C)/C=C/[C@H]2[C@@H](C)[C@@H]2/C=C/[C@@H]2O[C@H](CC(=O)O)C[C@H](N(C)C)[C@H]2O)CC=C1C [AMBRUTICIN VS3] |  |  |  | 0.5 µg/mL (≈ 0.997 µM) | > 32 µg/mL | > 32 µg/mL | > 32 µg/mL | > 32 µg/mL | > 32 µg/mL | > 32 µg/mL | > 32 µg/mL |
| N#Cc1c[nH]cc1-c1cccc2c1OC(F)(F)O2 [FLUDIOXONIL] |  |  |  | 2 µg/mL (≈ 8.06 µM) | > 32 µg/mL | > 32 µg/mL | > 32 µg/mL | > 32 µg/mL | > 32 µg/mL | > 32 µg/mL | > 32 µg/mL |
| C=CC1(C)OC(=O)N(c2cc(Cl)cc(Cl)c2)C1=O (configuration not stated) [VINCLOZOLIN] |  |  |  | 16 µg/mL (≈ 55.9 µM) | > 32 µg/mL | > 32 µg/mL | > 32 µg/mL | > 32 µg/mL | > 32 µg/mL | > 32 µg/mL | > 32 µg/mL |
